Several values for one entry are separate records, joined by “and”; a condition that tells them apart may be missing. Identical values can stand only once.
Test system: U2OS
Assay: Multiplex assay against U2OS
Type: toxicity, cell-based
Conditions: human
Summary of the method: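 Tubulin, mitochondrial-mass and membrane-permeability phenotypes are per cents of healthy-nucleus cells. Cells were gated by CellPathfinder machine learning into Hoechst high-intensity objects or normal cells, normal cells into healthy, pyknosed or fragmented nuclei, and pyknosed cells into mitotic or apoptotic. Before that, live cells stained at seeding with Hoechst33342, BioTracker Green Microtubule Cytoskeleton Dye, MitoTracker Red and Annexin V Alexa Fluor 680 were imaged on a CQ1 microscope at 37°C and 5% CO2 after compound addition.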

[1] = 12 h, 1 µM, compound concentration 1 uM, replicate 1
[2] = 12 h, 1 µM, compound concentration 1 uM, replicate 2
[3] = 12 h, 10 µM, compound concentration 10 uM, replicate 1
[4] = 12 h, 10 µM, compound concentration 10 uM, replicate 2
[5] = 24 h, 1 µM, compound concentration 1 uM, replicate 1
[6] = 24 h, 1 µM, compound concentration 1 uM, replicate 2
[7] = 24 h, 10 µM, compound concentration 10 uM, replicate 1
[8] = 24 h, 10 µM, compound concentration 10 uM, replicate 2
[9] = 48 h, 1 µM, compound concentration 1 uM, replicate 1
[10] = 48 h, 1 µM, compound concentration 1 uM, replicate 2
[11] = 48 h, 10 µM, compound concentration 10 uM, replicate 1
[12] = 48 h, 10 µM, compound concentration 10 uM, replicate 2

SMILES: OC1(c2ccc(Cl)cc2)CCN(Cc2c[nH]c3ccccc23)CC1
- Population Apoptotic (%) [1]: 64%
- Population Fragmented Nuclei (%) [1]: 10%
- Population Healthy Nuclei (%) [1]: 80%
- Population Hoechst High Intensity Objects (%) [1]: 9%
- Population Mitochondria Different-Phenotype (%) [1]: 15%
- Population Mitotic Cells (%) [1]: 35%
- Population Normal (%) [1]: 90%
- Population Tubulin-Different-Phenotype (%) [1]: 11%
- Total Cell Count [1]: 115
- Population Apoptotic (%) [2]: 0%
- Population Fragmented Nuclei (%) [2]: 13%
- Population Healthy Nuclei (%) [2]: 77%
- Population Hoechst High Intensity Objects (%) [2]: 10%
- Population Membrane Permeable-Phenotype (%) [2]: 3%
- Population Mitochondria Different-Phenotype (%) [2]: 13%
- Population Mitotic Cells (%) [2]: 100%
- Population Normal (%) [2]: 89%
- Population Pyknosed Nuclei (%) [2]: 9%
- Population Tubulin-Different-Phenotype (%) [2]: 9%
- Total Cell Count [2]: 78
- Population Apoptotic (%) [3]: 52%
- Population Fragmented Nuclei (%) [3]: 15%
- Population Healthy Nuclei (%) [3]: 35%
- Population Hoechst High Intensity Objects (%) [3]: 5%
- Population Membrane Permeable-Phenotype (%) [3]: 10%
- Population Mitochondria Different-Phenotype (%) [3]: 92%
- Population Mitotic Cells (%) [3]: 47%
- Population Normal (%) [3]: 94%
- Population Pyknosed Nuclei (%) [3]: 48%
- Population Tubulin-Different-Phenotype (%) [3]: 84%
- Total Cell Count [3]: 165
- Population Apoptotic (%) [4]: 42%
- Population Fragmented Nuclei (%) [4]: 13%
- Population Healthy Nuclei (%) [4]: 38%
- Population Hoechst High Intensity Objects (%) [4]: 3%
- Population Membrane Permeable-Phenotype (%) [4]: 4%
- Population Mitochondria Different-Phenotype (%) [4]: 95%
- Population Mitotic Cells (%) [4]: 57%
- Population Normal (%) [4]: 96%
- Population Pyknosed Nuclei (%) [4]: 47%
- Population Tubulin-Different-Phenotype (%) [4]: 60%
- Total Cell Count [4]: 74
- Population Apoptotic (%) [5]: 50%
- Population Fragmented Nuclei (%) [5]: 7%
- Population Healthy Nuclei (%) [5]: 82%
- Population Hoechst High Intensity Objects (%) [5]: 4%
- Population Membrane Permeable-Phenotype (%) [5]: 3%
- Population Mitochondria Different-Phenotype (%) [5]: 6%
- Population Mitotic Cells (%) [5]: 50%
- Population Normal (%) [5]: 95%
- Population Pyknosed Nuclei (%) [5]: 9%
- Population Tubulin-Different-Phenotype (%) [5]: 10%
- Total Cell Count [5]: 119
- Population Apoptotic (%) [6]: 20%
- Population Fragmented Nuclei (%) [6]: 5%
- Population Healthy Nuclei (%) [6]: 88%
- Population Hoechst High Intensity Objects (%) [6]: 8%
- Population Membrane Permeable-Phenotype (%) [6]: 4%
- Population Mitochondria Different-Phenotype (%) [6]: 13%
- Population Mitotic Cells (%) [6]: 80%
- Population Normal (%) [6]: 91%
- Population Pyknosed Nuclei (%) [6]: 6%
- Population Tubulin-Different-Phenotype (%) [6]: 8%
- Total Cell Count [6]: 77
- Population Apoptotic (%) [7]: 61%
- Population Fragmented Nuclei (%) [7]: 20%
- Population Healthy Nuclei (%) [7]: 22%
- Population Hoechst High Intensity Objects (%) [7]: 9%
- Population Membrane Permeable-Phenotype (%) [7]: 20%
- Population Mitochondria Different-Phenotype (%) [7]: 79%
- Population Mitotic Cells (%) [7]: 38%
- Population Normal (%) [7]: 90%
- Population Pyknosed Nuclei (%) [7]: 56%
- Population Tubulin-Different-Phenotype (%) [7]: 50%
- Total Cell Count [7]: 197
- Population Apoptotic (%) [8]: 66%
- Population Fragmented Nuclei (%) [8]: 21%
- Population Healthy Nuclei (%) [8]: 27%
- Population Hoechst High Intensity Objects (%) [8]: 5%
- Population Membrane Permeable-Phenotype (%) [8]: 5%
- Population Mitochondria Different-Phenotype (%) [8]: 94%
- Population Mitotic Cells (%) [8]: 33%
- Population Normal (%) [8]: 94%
- Population Pyknosed Nuclei (%) [8]: 51%
- Population Tubulin-Different-Phenotype (%) [8]: 52%
- Total Cell Count [8]: 85
- Population Apoptotic (%) [9]: 23%
- Population Healthy Nuclei (%) [9]: 83%
- Population Mitochondria Different-Phenotype (%) [9]: 11%
- Population Mitotic Cells (%) [9]: 76%
- Population Pyknosed Nuclei (%) [9]: 9%
- Population Tubulin-Different-Phenotype (%) [9]: 8%
- Total Cell Count [9]: 132
- Population Apoptotic (%) [10]: 41%
- Population Fragmented Nuclei (%) [10]: 7%
- Population Healthy Nuclei (%) [10]: 81%
- Population Hoechst High Intensity Objects (%) [10]: 3%
- Population Membrane Permeable-Phenotype (%) [10]: 3%
- Population Mitochondria Different-Phenotype (%) [10]: 17%
- Population Mitotic Cells (%) [10]: 58%
- Population Normal (%) [10]: 96%
- Population Pyknosed Nuclei (%) [10]: 11%
- Population Tubulin-Different-Phenotype (%) [10]: 16%
- Total Cell Count [10]: 85
- Population Apoptotic (%) [11]: 79%
- Population Fragmented Nuclei (%) [11]: 37%
- Population Healthy Nuclei (%) [11]: 6%
- Population Hoechst High Intensity Objects (%) [11]: 12%
- Population Membrane Permeable-Phenotype (%) [11]: 25%
- Population Mitochondria Different-Phenotype (%) [11]: 87%
- Population Mitotic Cells (%) [11]: 20%
- Population Normal (%) [11]: 88%
- Population Pyknosed Nuclei (%) [11]: 56%
- Population Tubulin-Different-Phenotype (%) [11]: 62%
- Total Cell Count [11]: 282
- Population Apoptotic (%) [12]: 70%
- Population Fragmented Nuclei (%) [12]: 32%
- Population Healthy Nuclei (%) [12]: 12%
- Population Hoechst High Intensity Objects (%) [12]: 8%
- Population Membrane Permeable-Phenotype (%) [12]: 75%
- Population Mitochondria Different-Phenotype (%) [12]: 75%
- Population Mitotic Cells (%) [12]: 29%
- Population Normal (%) [12]: 91%
- Population Pyknosed Nuclei (%) [12]: 54%
- Population Tubulin-Different-Phenotype (%) [12]: 50%
- Total Cell Count [12]: 111

SMILES: CNCc1ccc(-c2cc(-c3nc(-c4ccc(S(=O)(=O)C(C)C)cc4)cnc3N)on2)cc1 [BERZOSERTIB]
- Population Apoptotic (%) [1]: 16% and 46%
- Population Healthy Nuclei (%) [1]: 6% and 0%
- Population Hoechst High Intensity Objects (%) [1]: 31% and 81%
- Population Membrane Permeable-Phenotype (%) [1]: 46% and 20%
- Population Mitochondria Different-Phenotype (%) [1]: 40% and 20%
- Population Mitotic Cells (%) [1]: 83% and 53%
- Population Tubulin-Different-Phenotype (%) [1]: 40% and 80%
- Total Cell Count [1]: 185 and 523
- Population Apoptotic (%) [2]: 10%
- Population Fragmented Nuclei (%) [2]: 41% and 95%
- Population Healthy Nuclei (%) [2]: 10% and 1%
- Population Hoechst High Intensity Objects (%) [2]: 52% and 83%
- Population Membrane Permeable-Phenotype (%) [2]: 42% and 55%
- Population Mitotic Cells (%) [2]: 89%
- Population Normal (%) [2]: 47% and 16%
- Population Pyknosed Nuclei (%) [2]: 48%
- Population Apoptotic (%) [3]: 17% and 38%
- Population Healthy Nuclei (%) [3]: 4% and 0%
- Population Hoechst High Intensity Objects (%) [3]: 49% and 82%
- Population Membrane Permeable-Phenotype (%) [3]: 58% and 75%
- Population Mitochondria Different-Phenotype (%) [3]: 25% and 0%
- Population Mitotic Cells (%) [3]: 82% and 61%
- Population Normal (%) [3]: 50% and 17%
- Population Tubulin-Different-Phenotype (%) [3]: 41% and 50%
- Population Apoptotic (%) [4]: 11%
- Population Fragmented Nuclei (%) [4]: 39% and 97%
- Population Healthy Nuclei (%) [4]: 9% and 1%
- Population Hoechst High Intensity Objects (%) [4]: 45%
- Population Membrane Permeable-Phenotype (%) [4]: 31% and 62%
- Population Mitochondria Different-Phenotype (%) [4]: 5% and 12%
- Population Mitotic Cells (%) [4]: 88%
- Population Normal (%) [4]: 54%
- Population Apoptotic (%) [5]: 50%
- Population Healthy Nuclei (%) [5]: 0% and 11%
- Population Hoechst High Intensity Objects (%) [5]: 81% and 50%
- Population Membrane Permeable-Phenotype (%) [5]: 50% and 61%
- Population Mitotic Cells (%) [5]: 50%
- Population Normal (%) [5]: 18% and 49%
- Population Tubulin-Different-Phenotype (%) [5]: 50% and 61%
- Total Cell Count [5]: 432 and 192
- Population Apoptotic (%) [6]: 28%
- Population Fragmented Nuclei (%) [6]: 37% and 97%
- Population Hoechst High Intensity Objects (%) [6]: 56% and 82%
- Population Membrane Permeable-Phenotype (%) [6]: 38% and 44%
- Population Mitochondria Different-Phenotype (%) [6]: 33% and 11%
- Population Mitotic Cells (%) [6]: 71%
- Population Normal (%) [6]: 43% and 17%
- Population Pyknosed Nuclei (%) [6]: 41%
- Population Tubulin-Different-Phenotype (%) [6]: 47% and 55%
- Total Cell Count [6]: 92 and 244
- Population Apoptotic (%) [7]: 33% and 22%
- Population Fragmented Nuclei (%) [7]: 19%
- Population Healthy Nuclei (%) [7]: 10%
- Population Hoechst High Intensity Objects (%) [7]: 59%
- Population Membrane Permeable-Phenotype (%) [7]: 61%
- Population Mitotic Cells (%) [7]: 66% and 77%
- Population Normal (%) [7]: 40%
- Population Pyknosed Nuclei (%) [7]: 70%
- Population Tubulin-Different-Phenotype (%) [7]: 75%
- Population Apoptotic (%) [8]: 14% and 40%
- Population Fragmented Nuclei (%) [8]: 38% and 98%
- Population Healthy Nuclei (%) [8]: 15% and 0%
- Population Hoechst High Intensity Objects (%) [8]: 51% and 82%
- Population Mitochondria Different-Phenotype (%) [8]: 21% and 16%
- Population Mitotic Cells (%) [8]: 85% and 60%
- Population Normal (%) [8]: 48% and 17%
- Population Tubulin-Different-Phenotype (%) [8]: 36% and 66%
